PostGolgi ctrl – growth of the yeast control strain, post-Golgi counter-screen; efflux-deficient yeast background strain, growth absorbance A615, 16 h; inhibition, % at 10 µM; 5% of 98,000 active
HePTP inh – human HePTP phosphatase inhibition. AID 521. recombinant HePTP phosphatase activity, OD absorbance. 0.64% of 110,000 active. inhibition, % at 20 µM; in the data active = inhibition above about 50%;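 also: plate controls were vehicle for no effect and reference inhibitor for full effect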
Ecoli WT expand – growth inhibitors of E. coli BW25113 wild type. OD600 absorbance. growth inhibition, % at 100 µM. 0.15% of 98,000 active. AID 710;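 active = growth inhibition above about 50% at one test dose, limit read from the data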;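 also: growth measured after 20 h incubation at 37 °C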
Ecoli tolC – E. coli tolC mutant growth inhibition. E. coli BW25113 tolC mutant growth, OD615. growth inhibition, % at 10 µM (by protocol). 2.2% of 65,000 active. AID 573;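 active = growth inhibition at or above a cutoff equal to the mean over every tested compound plus 3 SD, cut at about 60% in these data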;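 also: growth measured after 20 h incubation at 37 °C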
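Material: E. coli BW25113 ΔtolC::kan, tolC deletion mutant strain. Measure: percent growth inhibition. Schedule: 37 °C, 20 h exposure. Doses: single-point testing at 10 µM. Signal: A615 absorbance measurement. Buffer or medium: kanamycin-containing LB broth (50 µg/mL).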
PLAP act – activates human placental alkaline phosphatase | activation fold at 20 µM | purified PLAP enzyme, luminescent substrate read-out; hits give high values | 1.2% of 96,000 active | P05187; in the data active = activation fold above about 2
Target sequence (P05187 whole entry, looked up): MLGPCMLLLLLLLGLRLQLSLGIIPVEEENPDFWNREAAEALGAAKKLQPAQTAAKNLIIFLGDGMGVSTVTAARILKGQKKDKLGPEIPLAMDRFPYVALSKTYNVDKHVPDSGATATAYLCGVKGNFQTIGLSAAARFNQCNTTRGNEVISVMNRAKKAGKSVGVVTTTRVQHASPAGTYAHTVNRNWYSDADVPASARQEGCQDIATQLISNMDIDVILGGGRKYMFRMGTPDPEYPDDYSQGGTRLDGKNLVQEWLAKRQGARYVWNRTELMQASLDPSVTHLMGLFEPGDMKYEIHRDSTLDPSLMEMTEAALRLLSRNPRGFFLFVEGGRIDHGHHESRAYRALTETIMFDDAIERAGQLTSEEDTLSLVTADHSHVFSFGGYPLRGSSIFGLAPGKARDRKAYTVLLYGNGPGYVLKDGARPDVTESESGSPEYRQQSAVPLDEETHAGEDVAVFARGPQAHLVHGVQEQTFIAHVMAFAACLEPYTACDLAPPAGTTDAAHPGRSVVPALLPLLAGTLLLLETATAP
PostGolgi yeast – growth inhibition of a yeast mutant, post-Golgi transport screen; post-Golgi transport phenotypic cell assay; inhibition, % at 10 µM; 0.9% of 98,000 active;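 also: yeast cells grown in 1536-well plates; yeast grown about 18 h at 30C before absorbance read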
* hit, by the source's call; · = no result given; ! = repeats disagree. Sampled rows, rich in hits. Any-hit rate of the full collection: about 5.5%. Rule as the data show it, unless noted: active = inhibition above about 30%; inactive = the rest.

SMILES	PostGolgi ctrl	HePTP inh	Ecoli WT expand	Ecoli tolC	PLAP act	PostGolgi yeast
COc1ccc(C(=O)NNC(=S)NC2CCCCC2)cc1OC	-5	·	3	·	2.5*	2
CCc1nnc(NC(=O)CSc2nnc(CCc3nc4ccccc4[nH]3)n2C)s1	-12	12	-9	-15	1.2	-5
CCOc1ccccc1NC(=O)NC1(C(=O)N2CCN3CCCC3C2)CCCCC1 (stereo unspecified)	17	-1	1	-3	2.1*	-7
CCc1ccc(NC(=O)CSc2nnc(Cc3cccn3C)n2-c2ccc(F)cc2)cc1	9	0	-15	66*	1.5	-5
Cc1ccccc1OCC(O)Cn1c(NCc2ccco2)nc2c1c(=O)[nH]c(=O)n2C (stereo unspecified)	5	4	4	-3	0.8	-6
Cc1cc(C)n2nc(-c3sccc3-n3cccc3)cc2n1	35*	·	0	·	1	-10
O=C(Cc1ccccc1)NCCn1ccc2ccccc21	27	9	-2	-2	0.9	9
Cc1cc2c(c(=O)n1CCCn1ccnc1)C(c1ccco1)C(C#N)=C(N)O2 (stereo unspecified)	12	5	-6	-15	1.1	3
CCOc1ccc(S(=O)(=O)NCc2ccccn2)cc1	30*	·	6	·	2*	-11
COc1ccccc1N1CCN(C(=O)COc2cccc3ccccc23)CC1	·	2	·	·	·	·
O=[N+]([O-])c1ccc(-c2noc(-c3ccccc3Br)n2)cc1	·	7	·	·	·	·
O=C(c1cccc(COc2ccc(Cl)cc2Cl)c1)N1CCN(c2ccccn2)CC1	68*	-2	-37	86*	1.1	4
N#Cc1ccccc1NCc1ccccc1	32*	-2	-5	-4	0.9	-2
CC1(C)Cc2c(sc(NC(=O)C3(c4ccccc4)CCCC3)c2C#N)CO1	·	106*	·	·	·	·
CCOc1ccc(N2C(=O)/C(=C/c3ccc(I)o3)C(=O)NC2=S)cc1	·	103*	·	·	·	·
CCCCn1c(-c2cccs2)nc2nc3ccccc3nc21	31*	·	-4	·	1.1	-12
COc1ccc2nc(Nc3nc(CSc4nnnn4-c4ccccc4)cc(=O)[nH]3)nc(C)c2c1	23	·	-13	·	2.2*	12
CCN(CC)CCn1c2ccccc2n2cc(-c3ccc(OC)cc3)nc12	·	3	·	·	·	·
COc1ccc(-c2nn(C)c3sc(C(=O)NCc4ccco4)cc23)cc1OC	-5	3	4	-27	0.8	5
O=S(=O)(Nc1cccnc1)c1ccc(F)cc1	·	-2	·	·	·	·
O=C(NCCc1ccccc1)c1nc2c(nnn2Cc2ccccc2Cl)c(=O)[nH]1	7	-2	-14	97*	·	3
COC(=O)CCN1C(=O)/C(=C/c2cccc(OCc3ccccc3)c2)SC1=S	·	8	·	·	·	·
Oc1c(CN2CCN(c3ccccn3)CC2)cc(Cl)c2cccnc12	10	9	54*	98*	1.8	-6
O=C(c1ccc(Cl)cc1Cl)N1CCN(c2nc3ccc([N+](=O)[O-])cc3s2)CC1	·	7	·	·	·	·
CCOc1nc(Nc2ccc(Cl)cc2)nc(N2CCCCC2)n1	·	-15	·	·	·	·
SMILES	PostGolgi ctrl	HePTP inh	Ecoli WT expand	Ecoli tolC	PLAP act	PostGolgi yeast
Cn1cc([N+](=O)[O-])c(C(=O)Nc2nc(-c3ccc(Cl)cc3)cs2)n1	40*	·	-5	·	1	1
CC(C)(C)C(=O)CN1CCN(C2c3ccccc3-c3ccccc32)CC1	5	·	-3	·	1.5	-3
Cc1cccc(NC2=C(Cl)C(=O)N(c3ccc(Cl)cc3)C2=O)c1C	·	-2	·	·	·	·
COc1ccc2c(c1)-c1c(sn(-c3cc(C)cc(C)c3)c1=S)C(C)(C)N2	·	-1	·	·	·	·
Cc1ccc(-n2nc(C(=O)N3CCOCC3)cc2-c2ccc(Cl)cc2)cc1	41*	·	-1	·	1.5	14
CN1C(=O)/C(=C\c2ccsc2)SC1=S	·	-1	·	·	·	·
COc1ccc(NC2=C(C)C(=O)CC2)cc1	46*	5	0	-8	0.8	-4
Cc1ccccc1-n1c(C)cc(/C=N/Nc2ccc([N+](=O)[O-])cn2)c1C	19	·	-5	·	0.7	-1
CCc1ccc2c(CN3CCc4ccccc43)cc(=O)oc2c1	14	1	-1	15	1	-14
CC1(C(=O)NC23CC4CC(CC(C4)C2)C3)CC1(Cl)Cl (stereo unspecified)	34*	·	-6	·	1.1	-1
COc1cccc(CSc2nnc(CSc3nc4nc(C)cc(C)n4n3)s2)c1	13	·	-14	·	2.1*	0
O=C(CC1Nc2ccccc2NC1=O)Nc1cccc(C(=O)O)c1 (stereo unspecified)	·	52*	·	·	·	·
Cc1cccc(OCCCSc2nc3ccccc3[nH]2)c1	34*	·	8	·	0.9	2
O=C(CCCN1C(=O)c2ccccc2C1=O)Oc1ccc(F)cc1	38*	7	5	1	1.1	-6
O=C(Nc1cccnc1)c1ccc(COc2cc(Cl)ccc2Cl)o1	60*	·	-7	·	1.1	13
Cc1ccc(NC(=O)N(Cc2ccc3c(c2)OCO3)Cc2cc3cc4c(cc3[nH]c2=O)OCCO4)cc1	56*	0	-8	13	0.9	24
CC(=O)NS(=O)(=O)c1ccc(NC(=S)NC(=O)C(C)C)cc1	36*	·	-3	·	0.9	0
CCCn1c(CN2CCCCC2C)nc2c1c(=O)n(C)c(=O)n2C (stereo unspecified)	37*	-11	2	-6	0.9	-4
CCc1nnc(NC(=O)c2ccc(S(=O)(=O)N(CC)Cc3ccccc3)cc2)o1	6	2	2	100*	1.6	9
CC(=O)N(CCN(C(C)=O)c1ccccc1C)c1ccccc1C	·	13	·	·	·	·
O=C(Cc1ccccc1)Nc1ccccc1N1CCN(c2ccccc2)CC1	5	6	0	63*	1.2	6
CCCCn1c(NC(=O)c2ccccc2)c(C#N)c2nc3ccccc3nc21	1	15	2	67*	1.4	-8
COC(=O)c1ccc(C(=O)OC)c(NC(=O)C(C)Oc2ccccc2)c1 (stereo unspecified)	·	4	·	·	·	·
Cc1noc(/C=C/c2ccco2)c1S(=O)(=O)N1CCC(C(=O)NCc2ccco2)CC1	22	3	-4	-1	1	28
Cc1cc(C)n2c(SCc3ccc(C#N)cc3)nnc2n1	-6	9	6	-3	1.1	9
Cc1cccc(N=C2Sc3nc4c(C)c(C)ccc4cc3CN2CCN2CCOCC2)c1	97*	·	-1	·	1.4	46*
Oc1ccc(Nc2nc(-c3ccc4ccccc4c3)cs2)cc1	82*	·	0	·	1	93*
CCCCCCOc1ccc(N2C(=O)CC(N3CCN(c4ccc(F)cc4)CC3)C2=O)cc1 (stereo unspecified)	·	-4	·	·	·	·
O=C(CN1CCCC1)Nc1c2c(nc3ccccc13)N(Cc1ccccc1)CC2	13	·	1	·	2*	-6

Screens (PubChem)
